TRPC4 potent: TRPC4 (mouse) allosteric potentiation; HEK293 TRPC4beta/mu-opioid, DAMGO EC20, Fluo-4 Ca2+ flux; hits give high values; B-score at 10 µM; 0.42% of 310,000 active; AID 2227;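 active = B-score of calcium response area above 5 SD of library B-scores, with initial fluorescence ratio within 5 SD of library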
TRPC6 inhibitor: inhibitors of mouse TRPC6 channel; HEK293-TRPC6, membrane potential dye, ACh-evoked depolarization; hits give low values; 1.1% of 310,000 active; B-score at 10 µM;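 active = B-score under library mean minus 3 SD, initial fluorescence not abnormally high, positive integrated signal ratio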;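 also: B-score derived from integrated fluorescence ratio over the kinetic read; more negative B-score means stronger inhibition of depolarization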
TRPC6 activator: activators of mouse TRPC6 channel; B-score at 10 µM; Q61143; HEK293-TRPC6 membrane potential dye fluorescence; hits give high values; 0.13% of 310,000 active;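 active = B-score of the integrated fluorescence ratio above library mean plus 3 SD, and starting fluorescence ratio within library mean plus 5 SD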;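 also: higher score means more depolarization so channel activation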
TRPC4 inh: blocks the mouse TRPC4 cation channel | Q9QUQ5 | HEK293 TRPC4beta/mu-opioid, DAMGO-evoked Fluo4 calcium flux; hits give low values | B-score at 10 µM | 0.39% of 300,000 active;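 active = B-score over 3 SD under the library average, no early fluorescence shift, positive overall ratio signal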
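Assay system: TRPC4beta/mu-opioid receptor HEK293 cell line; compound dosing: single concentration per test compound; detection: Fluo4 Ca2+ flux fluorescence; evaluation: per-well B score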
Kir21 block: blocks the mouse Kir2.1 inward-rectifier potassium channel. P35561. HEK293-Kir2.1, FluxOR thallium flux fluorescence; hits give low values. B-score at 10 µM. 0.85% of 310,000 active;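 active = fluorescence ratio B-score at or below minus 3 SD of library scores, with starting-brightness B-score within 2 SD, cut at about -4.2 in these data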;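 also: channel flux triggered by added potassium and thallium sulfate stimulus; B-score of peak minus minimum fluorescence over baseline after thallium stimulus; more negative B-score means stronger Kir2.1 block with less thallium influx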
Target sequence (P35561 whole entry, looked up): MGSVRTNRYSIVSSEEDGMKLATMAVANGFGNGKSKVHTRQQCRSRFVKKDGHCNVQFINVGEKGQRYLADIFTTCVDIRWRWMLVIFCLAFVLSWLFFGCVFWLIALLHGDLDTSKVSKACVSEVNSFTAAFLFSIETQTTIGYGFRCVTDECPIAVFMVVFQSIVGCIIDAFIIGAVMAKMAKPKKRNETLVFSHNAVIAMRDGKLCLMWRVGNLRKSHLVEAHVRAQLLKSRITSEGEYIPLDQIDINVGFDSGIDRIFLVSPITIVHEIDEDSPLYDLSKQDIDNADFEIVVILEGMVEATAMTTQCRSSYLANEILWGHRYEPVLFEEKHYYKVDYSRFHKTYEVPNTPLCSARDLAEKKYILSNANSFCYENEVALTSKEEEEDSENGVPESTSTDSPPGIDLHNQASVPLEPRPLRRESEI
TRPC4 agonist: TRPC4 (mouse) channel activation. B-score at 10 µM. HEK293 TRPC4beta/mu-opioid, Fluo4 calcium fluorescence; hits give high values. 0.49% of 310,000 active;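 active = B-score above 5 SD of library B-scores, and initial fluorescence ratio not above library mean plus 5 SD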;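 also: positive B-score marks a calcium rise read as TRPC4 activation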
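Material: HEK293 stable line with TRPC4beta plus mu-opioid receptor; technique: Fluo4 calcium-sensitive dye fluorescence, kinetic, 1 Hz baseline; timing: Fluo4 dye loading 45 min at room temperature, 110 s recording; controls: assay buffer as low control, maximal DAMGO as high control; read-out: integrated baseline-normalised fluorescence ratio, converted to per-well B score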
A number is an active result; . = inactive. Shown are actives, neighbours in structure and some others; about 3% of the full set was active somewhere.

SMILES	TRPC4 potent	TRPC6 inhibitor	TRPC6 activator	TRPC4 inh	Kir21 block	TRPC4 agonist
CC(=N)c1c(O)c2ccccc2oc1=O	.	.	.	.	.	.
Brc1ccc(CN2C3=NCCCN3c3ccccc32)cc1	.	.	.	-7	.	.
COc1ccccc1NC(=O)C1(c2ccccc2)CCCC1	13	.	.	.	.	.
O=Cc1c(SCCO)nc2ccccn2c1=O	.	.	.	.	.	.
O=C(NCc1ccc(CNC(=O)c2ccco2)cc1)c1ccco1	.	.	.	.	.	.
O=C1Nc2ccccc2OC1CC(=O)N1CCOCC1 (stereo not drawn)	.	.	.	.	.	.
CCCc1nnc(SCC(=O)O)n1CC	.	.	.	.	.	.
CCn1cc(CN2CCCC(C(=O)Nc3ccc(-c4nc5ccccc5[nH]4)cc3)C2)c(C)n1 (stereo not drawn)	.	.	.	.	.	206
COc1ccc(OC)c(S(=O)(=O)Nc2ccc3c(c2)N(C(C)=O)CCC3)c1	14	.	.	.	.	.
CCn1cc(CN2CCCC(C(=O)Nc3cccc(-c4cc5ccccc5[nH]4)c3)C2)c(C)n1 (stereo not drawn)	.	.	.	.	.	.
CN(CC(=O)Nc1ccccc1Cl)C(=O)CSc1nnc(N)s1	.	.	.	.	.	.
Cn1c(/N=C/c2ccccc2[N+](=O)[O-])nc2ccccc21	15	.	.	.	.	.
COc1ccc(CNC(=O)C(C)NCc2ccc(S(N)(=O)=O)cc2)cc1 (stereo not drawn)	.	.	.	-8	.	.
CCCN1CCC(NC(=O)Cc2cccc(C)c2)CC1	.	.	.	.	.	89
COc1cccc(-c2ccc(NC(=O)C3CCCN(Cc4cnc(C)n4C)C3)cc2)c1 (stereo not drawn)	.	.	.	.	.	.
Cc1ccc(S(=O)(=O)NCc2c(-c3ccccc3)noc2C)cc1	.	.	.	.	-4.3	.
Cc1ccc(S(=O)(=O)Nc2ccc3c(c2)nc(CN2CCCC2)n3C)cc1	.	.	.	.	.	44
CCCCCCCCn1c2c(c(=N)c3ccccc31)CCC2	.	.	.	.	-15	.
CN(C)C(CNC(=O)c1ccc2ccccc2c1)c1ccco1 (stereo not drawn)	.	.	.	.	.	68
CCOc1cc(/C=C2\N=C(SCC)SC2=O)cc([N+](=O)[O-])c1OC(C)=O	.	.	.	.	.	.
CCN(CC)S(=O)(=O)c1cccc(C(=O)NCC2CCCCC2)c1	.	.	.	.	.	.
COc1cccc(C(=O)OC2CCCN(C)C2)c1 (stereo not drawn)	.	.	.	.	.	129
O=C(c1ccc(-c2ccccc2)cc1)C1CCCN(Cc2ccncc2)C1 (stereo not drawn)	.	.	.	.	.	.
O=[N+]([O-])c1ccc(-[n+]2ccc3ccccc3c2)c([N+](=O)[O-])c1	.	.	.	.	-4.73	.
O=C(O)CCNc1nc(-c2ccccc2)c2cc(Br)ccc2n1	16	.	.	.	.	.
SMILES	TRPC4 potent	TRPC6 inhibitor	TRPC6 activator	TRPC4 inh	Kir21 block	TRPC4 agonist
CN1CCN(c2nc(-c3ccc(Cl)c(Cl)c3)nc3ccccc23)CC1	.	.	.	.	.	.
Cc1nn(Cc2ccccc2Cl)c(C)c1C(=O)NC1=NCCS1	.	.	.	.	.	.
Cc1ccc(C)c(OCCCCCn2ccnc2)c1	.	.	.	.	.	169
COc1ccc(C2(c3ccc(OC)cc3)NC(=O)N(CC(=O)Nc3ccc(OC)c(OC)c3)C2=O)cc1	.	.	.	.	.	.
N/C(=N\OC(=O)CC1CCCCC1)c1ccc(Cl)cc1	.	.	.	.	.	.
O=C1Nc2cc(C(=O)NCCCN3CCCC3)ccc2S/C1=C\c1ccccc1	.	.	.	.	-4.9	.
O=C1ON=C(c2ccc(Cl)cc2)/C1=C/c1ccc(O)cc1	.	.	.	.	-6.14	.
O=C(Nc1ccccc1)Nc1cc(S(=O)(=O)N2CCOCC2)ccc1N1CCCC1	.	.	.	.	.	.
COc1ccc(CC2(CO)CCN(C(C)COc3ccccc3)CC2)cc1 (stereo not drawn)	.	.	.	.	.	.
CCOCC(=O)Nc1cc(C(=O)Nc2ccc(F)cc2)ccc1Cl	.	.	.	.	.	.
Clc1cccc(COn2c(-c3ccc(Cl)cc3Cl)nc3ncccc32)c1	.	.	.	-6	.	.
O=C(CN1CCN(c2ccc([N+](=O)[O-])cc2)CC1)c1ccccc1	11	.	.	.	.	.
CCCn1c(=O)c2ccccc2n2c(SCCOc3ccccc3)nnc12	.	.	.	-7	.	.
CCCCCc1cc(=O)oc2c(C(CCN(CC)CC)c3ccc(N(C)C)cc3)c(OC)cc(OC)c12 (stereo not drawn)	11	.	.	.	.	.
O=C(O)c1cccc(S(=O)(=O)N2CCN(C(c3ccccc3)c3ccccc3)CC2)c1	.	.	.	-9	.	.
O=c1c2ccccc2nc(COc2ccccc2)n1/N=C/c1cc([N+](=O)[O-])ccc1O	27	.	.	.	.	.
CCN1CCN(c2ccc(S(=O)(=O)N3CCCCC3)cc2NC(=O)CC(NC(C)=O)c2ccccc2)CC1 (stereo not drawn)	.	.	.	.	.	.
CCOC(=O)c1oc2ccccc2c1CN1CCCCC1	.	.	.	-6	.	.
CN1CCN(CCC(=O)N2c3ccccc3Sc3ccc(Cl)cc32)CC1	.	.	.	.	.	.
Cc1cccc(-c2cc3nc4c(c(NCc5ccco5)n3n2)CCCC4)c1	.	.	.	.	.	.
CC1CN(c2nc(-c3ccc(Br)cc3)nnc2-c2ccccc2)CC(C)N1 (stereo not drawn)	.	.	.	.	-9.3	.
CC(C)(CO)NCc1ccccc1OCC(=O)Nc1ccccc1	.	.	.	.	.	.
O=C1C2C3C=CC(CC3)C2C(=O)N1c1ccc(Cl)cc1Cl (stereo not drawn)	.	.	.	.	.	.
CN(C)CC/C=C1\c2ccccc2Sc2cc(F)c(Cl)cc21	.	.	.	.	-4.81	.
CCC1(c2ccc(F)cc2)NC(=O)N(CC(=O)c2cc(C)n(C3CC3)c2C)C1=O (stereo not drawn)	16	.	.	.	.	54
SMILES	TRPC4 potent	TRPC6 inhibitor	TRPC6 activator	TRPC4 inh	Kir21 block	TRPC4 agonist
O=C(C[n+]1cccc(Br)c1)c1ccc(-c2ccccc2)cc1	.	.	.	.	.	.
CCOc1ccc(C(C)=O)cc1CN1C(=O)c2ccccc2S1(=O)=O	.	.	.	.	.	.
CC(=O)N(Cc1ccccc1C)c1cccc(C)c1C	.	.	.	.	-4.6	.
COCCSc1nc(N)c(NC(=O)c2ccco2)c(=O)[nH]1	.	.	.	.	.	.
COC(=O)C1CCN(C(=O)CSc2nnc(-c3ccccc3)o2)CC1	.	.	.	.	.	.
Cc1ccc(NC(=O)CSc2ccc3c(c2)OCCO3)nc1	.	.	.	.	.	.

Assay outcomes (PubChem BioAssay)
